Experimental data reported in ChEMBL document CHEMBL1127290, “1-(2,5-Dimethoxy-4-(trifluoromethyl)phenyl)-2-aminopropane: a potent serotonin 5-HT2A/2C agonist” (J Med Chem, 1994).

How the values were obtained:
[1] = biological target: T1, 5-hydroxytryptamine receptor 2C (Mus musculus) (UniProt P34968); assay: Percent of maximum stimulation of phosphatidylinositol turnover at cloned 5-hydroxytryptamine 2C receptor in A9 cells; assay type: functional, cell-based
T1 sequence (whole entry): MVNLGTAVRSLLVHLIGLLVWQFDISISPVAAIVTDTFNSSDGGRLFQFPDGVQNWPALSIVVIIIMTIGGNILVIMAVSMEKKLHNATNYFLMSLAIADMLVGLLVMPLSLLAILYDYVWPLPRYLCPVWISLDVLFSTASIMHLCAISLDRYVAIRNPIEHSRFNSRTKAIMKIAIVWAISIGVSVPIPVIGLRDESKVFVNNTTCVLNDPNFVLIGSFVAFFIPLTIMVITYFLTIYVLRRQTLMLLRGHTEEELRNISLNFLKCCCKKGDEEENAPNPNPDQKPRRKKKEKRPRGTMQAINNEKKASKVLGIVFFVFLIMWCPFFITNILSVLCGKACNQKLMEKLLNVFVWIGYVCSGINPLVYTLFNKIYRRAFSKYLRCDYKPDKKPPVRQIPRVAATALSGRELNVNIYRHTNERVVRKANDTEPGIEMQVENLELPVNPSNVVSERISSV
Outline: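 A9 cells expressing cloned 5-HT2C receptor, labelled 18 h with 1 μCi/mL [3H]inositol in inositol-free DMEM with dialysed serum. Compounds given 60 min with 10 mM LiCl in Krebs bicarbonate buffer, then [3H]inositol monophosphate accumulation measured. Expressed as % of the 5-HT (10^-5 M) maximum minus control. Vmax by nonlinear regression. Triplicates in three experiments, mean ± SE.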

[2] = biological target: 5-hydroxytryptamine receptor 2A (Mus musculus) (UniProt P35363); assay: Percent of maximum stimulation of phosphatidylinositol turnover at cloned 5-hydroxytryptamine 2A receptor in 3T3 cells; assay type: functional, cell-based; settings: NIH3T3
Chain of 5-hydroxytryptamine receptor 2A (Mus musculus) (P35363 whole entry): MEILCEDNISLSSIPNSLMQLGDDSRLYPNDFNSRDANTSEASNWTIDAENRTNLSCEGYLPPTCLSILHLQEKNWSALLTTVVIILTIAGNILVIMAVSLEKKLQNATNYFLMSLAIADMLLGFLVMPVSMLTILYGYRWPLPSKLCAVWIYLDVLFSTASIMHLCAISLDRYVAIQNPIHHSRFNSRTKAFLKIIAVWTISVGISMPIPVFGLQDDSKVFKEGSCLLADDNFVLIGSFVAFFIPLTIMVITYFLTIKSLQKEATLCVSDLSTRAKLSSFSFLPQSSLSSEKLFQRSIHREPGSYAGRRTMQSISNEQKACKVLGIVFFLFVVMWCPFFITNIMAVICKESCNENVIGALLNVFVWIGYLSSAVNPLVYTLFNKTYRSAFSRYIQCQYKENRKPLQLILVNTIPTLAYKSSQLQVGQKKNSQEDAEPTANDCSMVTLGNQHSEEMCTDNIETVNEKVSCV

Row | SMILES | K aff [1] [nM] | K aff [2] [nM]
1 | COc1cc(CC(C)N)c(OC)cc1I (stereo unspecified) | 43 | 119
2 | COc1cc(C(F)(F)F)c(OC)cc1CCN | 32 | 165
3 | COc1cc(C(F)(F)F)c(OC)cc1CC(C)N (stereo unspecified) | 43 | 86
